Structures are written as SMILES. Calls of active or inactive are those of the source. The calls are words filed in the database; no cut-off is given here.

The target in assay [1] is T1, Aromatase (Homo sapiens, UniProt P11511).
T1 sequence (P11511 whole entry): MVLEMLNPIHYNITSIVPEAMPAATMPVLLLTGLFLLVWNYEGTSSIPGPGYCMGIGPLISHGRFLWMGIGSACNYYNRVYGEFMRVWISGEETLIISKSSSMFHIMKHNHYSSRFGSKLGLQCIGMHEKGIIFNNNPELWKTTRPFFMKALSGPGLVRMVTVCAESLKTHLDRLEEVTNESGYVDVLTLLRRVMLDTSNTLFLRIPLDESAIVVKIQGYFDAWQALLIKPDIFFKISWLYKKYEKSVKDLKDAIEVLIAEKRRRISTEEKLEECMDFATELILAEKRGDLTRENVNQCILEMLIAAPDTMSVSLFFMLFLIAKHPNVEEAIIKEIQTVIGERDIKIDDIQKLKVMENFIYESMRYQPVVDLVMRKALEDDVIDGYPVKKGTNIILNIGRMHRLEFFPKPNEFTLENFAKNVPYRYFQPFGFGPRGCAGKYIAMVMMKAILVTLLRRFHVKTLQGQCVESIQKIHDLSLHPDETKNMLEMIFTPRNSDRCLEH
As to the kind of experiment: Inhibition of aromatase (unknown origin) using dibenzylfluorescein substrate at 50 uM after 24 hrs by fluorescence assay.

Assay [2] deals with Beta-secretase 1 (Homo sapiens) (UniProt P56817). As to the kind of experiment: Inhibition of BACE1 (unknown origin) assessed as proteolytic cleavage of amyloid precursor protein after 16 hrs at < 100 uM by chemiluminescence assay.
Assay [3] has as its target Nuclear factor NF-kappa-B complex (Homo sapiens) (UniProt Q00653+P19838+Q04206). Description: Inhibition of TNF-alpha-induced NF-kappaB activity in HEK293 cells after 6 hrs by luciferase reporter gene assay. It counts as cell-based.
For assay [4], the target named is T2, Nitric oxide synthase, inducible (Mus musculus) (UniProt P29477).
T2 sequence (whole entry): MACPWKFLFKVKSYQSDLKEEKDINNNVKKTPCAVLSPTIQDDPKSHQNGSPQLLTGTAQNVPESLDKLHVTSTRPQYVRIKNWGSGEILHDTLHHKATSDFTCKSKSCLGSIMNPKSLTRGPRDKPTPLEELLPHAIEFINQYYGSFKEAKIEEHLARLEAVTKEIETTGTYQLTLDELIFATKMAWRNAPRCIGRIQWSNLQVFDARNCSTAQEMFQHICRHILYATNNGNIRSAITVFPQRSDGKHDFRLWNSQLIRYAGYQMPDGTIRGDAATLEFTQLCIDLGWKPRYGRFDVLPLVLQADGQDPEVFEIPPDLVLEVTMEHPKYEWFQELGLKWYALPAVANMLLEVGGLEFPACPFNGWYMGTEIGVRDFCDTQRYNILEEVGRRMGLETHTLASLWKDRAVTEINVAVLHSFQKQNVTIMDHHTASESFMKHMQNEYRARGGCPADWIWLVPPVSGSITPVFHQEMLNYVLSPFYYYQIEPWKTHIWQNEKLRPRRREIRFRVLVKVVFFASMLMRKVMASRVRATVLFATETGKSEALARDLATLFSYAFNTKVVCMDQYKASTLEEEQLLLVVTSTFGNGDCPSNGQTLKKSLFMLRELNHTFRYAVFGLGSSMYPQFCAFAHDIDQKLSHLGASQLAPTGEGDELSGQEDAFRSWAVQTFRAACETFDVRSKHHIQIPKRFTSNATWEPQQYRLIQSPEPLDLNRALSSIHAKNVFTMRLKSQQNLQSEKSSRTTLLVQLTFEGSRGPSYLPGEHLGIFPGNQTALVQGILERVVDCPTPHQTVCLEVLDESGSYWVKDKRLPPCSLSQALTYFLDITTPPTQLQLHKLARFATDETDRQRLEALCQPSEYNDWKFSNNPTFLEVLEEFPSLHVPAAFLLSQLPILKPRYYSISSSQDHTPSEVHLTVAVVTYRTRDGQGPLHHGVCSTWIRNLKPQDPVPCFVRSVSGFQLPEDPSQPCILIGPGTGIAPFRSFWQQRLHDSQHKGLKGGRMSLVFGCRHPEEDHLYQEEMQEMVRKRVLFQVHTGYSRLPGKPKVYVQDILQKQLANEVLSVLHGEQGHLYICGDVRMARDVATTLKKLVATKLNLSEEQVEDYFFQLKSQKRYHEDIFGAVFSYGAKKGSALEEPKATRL
As to the kind of experiment: Inhibition of LPS-induced iNOS activity in mouse RAW264.7 cells after 24 hrs. The assay is classed as cell-based.

Assay [5] deals with T1, Aromatase. As to the kind of experiment: Inhibition of aromatase (unknown origin) using dibenzylfluorescein substrate after 24 hrs by fluorescence assay.
The target of assay [6] is NAD(P)H dehydrogenase [quinone] 1 (Mus musculus) (UniProt Q64669). As to the kind of experiment: Induction of quinone reductase 1 in mouse Hepa-1c1c7 cells after 48 hrs by MTT assay. The assay is classed as cell-based. The gist of the method:
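QR1 induction measured in cultured murine Hepa 1c1c7 hepatoma cells. Potency is expressed as the CD value, the test-compound concentration needed to double QR1 enzymatic activity.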

Sequence of Beta-secretase 1 (Homo sapiens) (P56817 whole entry): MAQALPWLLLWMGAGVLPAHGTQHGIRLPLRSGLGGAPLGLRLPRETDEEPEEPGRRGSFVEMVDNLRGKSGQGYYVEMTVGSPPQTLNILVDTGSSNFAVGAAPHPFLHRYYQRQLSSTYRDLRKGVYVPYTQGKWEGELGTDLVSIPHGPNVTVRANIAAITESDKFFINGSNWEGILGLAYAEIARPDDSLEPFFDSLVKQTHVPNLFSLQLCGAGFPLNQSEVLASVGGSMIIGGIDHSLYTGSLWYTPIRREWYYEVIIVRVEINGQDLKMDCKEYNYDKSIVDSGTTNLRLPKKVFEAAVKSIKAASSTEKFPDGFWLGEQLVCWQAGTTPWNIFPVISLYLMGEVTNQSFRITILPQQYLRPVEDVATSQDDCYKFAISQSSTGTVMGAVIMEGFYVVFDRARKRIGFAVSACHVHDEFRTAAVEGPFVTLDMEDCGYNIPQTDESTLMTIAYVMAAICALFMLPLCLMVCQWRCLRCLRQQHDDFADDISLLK
Sequence of Nuclear factor NF-kappa-B complex (Homo sapiens) (P19838 whole entry, looked up): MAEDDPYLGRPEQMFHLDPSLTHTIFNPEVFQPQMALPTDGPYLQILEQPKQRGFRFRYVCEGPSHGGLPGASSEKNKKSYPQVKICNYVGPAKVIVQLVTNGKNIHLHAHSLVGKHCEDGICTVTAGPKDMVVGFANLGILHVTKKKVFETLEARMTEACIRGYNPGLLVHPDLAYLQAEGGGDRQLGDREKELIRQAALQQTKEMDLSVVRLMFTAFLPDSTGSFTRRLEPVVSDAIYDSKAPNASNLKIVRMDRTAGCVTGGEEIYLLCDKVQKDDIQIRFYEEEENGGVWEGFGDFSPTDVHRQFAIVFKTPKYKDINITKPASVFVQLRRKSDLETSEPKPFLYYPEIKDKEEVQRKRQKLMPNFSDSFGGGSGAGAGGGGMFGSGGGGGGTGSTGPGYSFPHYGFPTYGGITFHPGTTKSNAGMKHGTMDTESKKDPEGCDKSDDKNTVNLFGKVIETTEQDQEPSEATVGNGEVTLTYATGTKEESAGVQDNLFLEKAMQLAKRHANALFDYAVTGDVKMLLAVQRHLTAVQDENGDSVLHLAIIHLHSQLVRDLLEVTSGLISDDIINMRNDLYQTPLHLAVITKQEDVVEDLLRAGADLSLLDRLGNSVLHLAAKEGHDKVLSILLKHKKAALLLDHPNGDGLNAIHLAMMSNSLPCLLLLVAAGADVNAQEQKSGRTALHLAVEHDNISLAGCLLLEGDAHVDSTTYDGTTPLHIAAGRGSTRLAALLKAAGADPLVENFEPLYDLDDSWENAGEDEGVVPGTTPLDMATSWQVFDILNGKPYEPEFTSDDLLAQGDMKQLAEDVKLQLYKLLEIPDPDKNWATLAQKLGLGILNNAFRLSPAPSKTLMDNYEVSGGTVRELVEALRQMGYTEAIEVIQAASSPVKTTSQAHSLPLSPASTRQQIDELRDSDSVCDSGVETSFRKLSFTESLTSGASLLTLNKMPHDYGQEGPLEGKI
Sequence of Nuclear factor NF-kappa-B complex (Homo sapiens) (Q00653 whole entry, looked up): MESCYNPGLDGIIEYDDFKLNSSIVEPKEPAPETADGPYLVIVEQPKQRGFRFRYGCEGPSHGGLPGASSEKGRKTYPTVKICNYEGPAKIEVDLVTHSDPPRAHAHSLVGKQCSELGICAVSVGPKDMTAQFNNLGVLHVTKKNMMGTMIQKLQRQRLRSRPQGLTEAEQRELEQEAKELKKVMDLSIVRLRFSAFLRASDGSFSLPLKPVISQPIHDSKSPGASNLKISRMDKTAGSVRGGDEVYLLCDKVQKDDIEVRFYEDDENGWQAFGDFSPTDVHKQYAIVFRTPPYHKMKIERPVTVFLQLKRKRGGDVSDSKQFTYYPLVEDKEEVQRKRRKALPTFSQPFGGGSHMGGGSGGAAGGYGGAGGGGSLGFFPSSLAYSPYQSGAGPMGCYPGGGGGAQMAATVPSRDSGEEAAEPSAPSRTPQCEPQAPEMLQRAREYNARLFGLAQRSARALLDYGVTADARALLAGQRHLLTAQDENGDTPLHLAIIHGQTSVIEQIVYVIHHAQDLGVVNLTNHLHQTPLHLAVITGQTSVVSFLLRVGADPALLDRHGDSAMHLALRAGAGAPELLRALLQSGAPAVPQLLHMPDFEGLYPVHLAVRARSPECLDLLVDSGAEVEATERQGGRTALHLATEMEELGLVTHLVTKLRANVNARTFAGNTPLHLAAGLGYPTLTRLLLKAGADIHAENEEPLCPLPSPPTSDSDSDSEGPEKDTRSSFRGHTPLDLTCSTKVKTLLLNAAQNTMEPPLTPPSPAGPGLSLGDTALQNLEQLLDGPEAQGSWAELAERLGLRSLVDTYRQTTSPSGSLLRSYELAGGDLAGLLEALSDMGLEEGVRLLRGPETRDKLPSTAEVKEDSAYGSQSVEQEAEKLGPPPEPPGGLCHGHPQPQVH
Sequence of Nuclear factor NF-kappa-B complex (Homo sapiens) (Q04206 whole entry, looked up): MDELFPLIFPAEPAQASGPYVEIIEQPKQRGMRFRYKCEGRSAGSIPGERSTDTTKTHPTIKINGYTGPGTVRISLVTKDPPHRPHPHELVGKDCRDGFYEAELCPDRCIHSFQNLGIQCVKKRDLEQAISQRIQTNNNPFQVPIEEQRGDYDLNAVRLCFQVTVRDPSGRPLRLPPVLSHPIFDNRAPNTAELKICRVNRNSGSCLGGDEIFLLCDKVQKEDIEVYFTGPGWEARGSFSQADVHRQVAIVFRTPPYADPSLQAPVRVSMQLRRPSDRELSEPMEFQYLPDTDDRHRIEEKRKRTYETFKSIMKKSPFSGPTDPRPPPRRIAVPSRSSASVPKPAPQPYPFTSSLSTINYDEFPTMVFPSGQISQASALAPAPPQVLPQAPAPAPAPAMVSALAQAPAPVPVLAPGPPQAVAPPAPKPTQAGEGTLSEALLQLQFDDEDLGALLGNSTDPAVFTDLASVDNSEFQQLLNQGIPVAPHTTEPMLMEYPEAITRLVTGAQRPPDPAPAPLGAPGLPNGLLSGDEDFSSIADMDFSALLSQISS
Sequence of NAD(P)H dehydrogenase [quinone] 1 (Mus musculus) (Q64669 whole entry): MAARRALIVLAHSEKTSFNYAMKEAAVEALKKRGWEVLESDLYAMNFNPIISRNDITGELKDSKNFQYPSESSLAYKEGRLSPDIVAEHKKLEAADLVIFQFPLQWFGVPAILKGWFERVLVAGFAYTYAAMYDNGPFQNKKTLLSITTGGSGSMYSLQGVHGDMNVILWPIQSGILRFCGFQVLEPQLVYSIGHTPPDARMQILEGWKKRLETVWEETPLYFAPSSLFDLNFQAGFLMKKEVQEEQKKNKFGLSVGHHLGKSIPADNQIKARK

Turning to `CC1=C(O)C(=O)C[C@@]2(C)[C@H]1CC[C@@]1(CO)c3cocc3CC[C@@H]12`, on Aromatase [1], the inhibition at 50 µM is < 50%. Further, the inhibition result in assay [2] and in assay [4] was “inactive” in each case. Moreover, the ED50 in assay [3] is > 50 µM.

On to `C[C@]12CC(=O)OC[C@@](C)(C(=O)O)[C@@H]1CC[C@@]1(CO)c3cocc3CC[C@@H]12`, for which the inhibition at 50 µM at Aromatase [1] is < 50%. Moreover, the inhibition entry in assay [2] and in assay [4] was “inactive” each time. The ED50 in assay [3] was > 50 µM.

Compound `CC1=C(O)C(=O)C[C@]2(C)[C@H]3CCc4cocc4[C@]3(CO)CCC12O` (some centres not stated) registered an IC50 at Aromatase [5] of 34.4 µM. Also, the inhibition result in assay [2] and in assay [4] was “inactive” in each case. For the same compound, the CD in assay [6] is 11.2 µM. Also, in assay [3], the ED50 is > 50 µM.

On to `CC1=C(O)C(=O)C[C@@]2(C)[C@H]1CC[C@@]1(CO)c3cnccc3C(=O)C[C@@H]12`, for which the inhibition at 50 µM at Aromatase [1] is < 50%. Also, the inhibition entry in assay [2] and in assay [4] was “inactive” in each case. The ED50 in assay [3] was > 50 µM.

Source of the values: ChEMBL document CHEMBL3351822, “Spongiapyridine and related spongians isolated from an Indonesian Spongia sp” (J Nat Prod, 2014).
